Consider 13 molecules from ChEMBL document CHEMBL5385902, “Synthesis of urea and thiourea derivatives of C20-epi-aminosalinomycin and their activity against Trypanosoma brucei” (Eur J Med Chem, 2023).

In brackets after ≈: the same amount, converted by molar mass. Where only a bound is given, the exact number is not on record here.

Data set [1] in a line: Cytotoxicity against human HL-60 cells assessed as inhibition of cell growth incubated for 24 hrs and measured at 48 hrs following resazurin challenge by resazurin assay. The format is toxicity, cell-based. In a few lines:
(§1)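 Bloodstream-form T. brucei 427-221a (1 × 10^4 mL^-1) or HL-60 cells (5 × 10^4 mL^-1) in Baltz medium with 16.7% heat-inactivated bovine serum, 0.9% DMSO, 10-fold dilutions 100 μM to 100 nM; 37 °C, 5% CO2, 24 h. Resazurin then added, 48 h more; absorbance 570 nm, reference 630 nm. GI50 by linear interpolation; mean and SD of three independent experiments.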

Data set [2] can be described thus: Selectivity index, ratio of GI50 for cytotoxicity against human HL60 cells to GI50 for Trypanocidal activity against bloodstream form of Trypanosoma brucei 427-221a. The format is toxicity, cell-based. The note with it: read-out: RatioGI50. In a few lines:
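Ratio of HL-60 GI50 to T. brucei GI50. Both from the resazurin assay in Baltz medium with 16.7% heat-inactivated bovine serum and 0.9% DMSO, 10-fold dilutions 100 μM to 100 nM, 24 h then 48 h with resazurin. GI50 by linear interpolation, three independent experiments.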

Data set [3] has as its system Trypanosoma brucei. Put plainly: Trypanocidal activity against bloodstream form of Trypanosoma brucei 427-221a assessed as inhibition of parasite growth incubated for 24 hrs and measured at 48 hrs following resazurin challenge by resazurin assay. It is filed as functional. As to conditions: time 72 hrs. In a few lines: as §1
The test system of data set [4] is Trypanosoma brucei. Put plainly: Trypanocidal activity against bloodstream form of Trypanosoma brucei 427-221a assessed as parasite killing incubated for 24 hrs by microscopic analysis. It is filed as functional. In a few lines: (§2)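 Bloodstream-form T. brucei 427-221a seeded at 1 × 10^4 mL^-1 or HL-60 cells at 5 × 10^4 mL^-1 in Baltz medium with 16.7% heat-inactivated bovine serum, 0.9% DMSO, 10-fold dilutions 100 μM to 100 nM; 37 °C, 5% CO2. MIC, concentration killing all cells, determined microscopically. Possible values 100 μM down to […].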

Data set [5] is described as follows: Cytotoxicity against human HL-60 cells assessed as cell killing incubated for 24 hrs by microscopic analysis. The format is toxicity, cell-based. The note with it: read-out: MIC. In a few lines: as §2
Data set [6] is described as follows: Selectivity index, ratio of MIC for cytotoxicity against human HL60 cells to MIC for Trypanocidal activity against bloodstream form of Trypanosoma brucei 427-221a. The format is toxicity, cell-based. As to conditions: read-out: Selectivity Index.

Turning to `CC[C@@H](C(=O)[C@@H](C)[C@@H](O)[C@H](C)[C@@H]1O[C@@H]([C@@H](CC)C(=O)O)CC[C@@H]1C)[C@H]1O[C@]2(C=C[C@H](NC(=O)Nc3cccc4ccccc34)[C@]3(CC[C@@](C)([C@H]4CC[C@](O)(CC)[C@H](C)O4)O3)O2)[C@H](C)C[C@@H]1C`, the GI50 at 72 h in data set [1] came out at 13.5 µM. The selectivity ratio in data set [2] is 7.1; in data set [6] it was 10. Also, in data set [3], the GI50 stood at 1.9 µM. Further, the MIC in data set [4] was determined as 10 µM (≈ 9.19 µg/mL). In data set [5], the MCC at 24 h came to 100 µM.
With `CCCNC(=O)N[C@H]1C=C[C@]2(O[C@H]([C@@H](CC)C(=O)[C@@H](C)[C@@H](O)[C@H](C)[C@@H]3O[C@@H]([C@@H](CC)C(=O)O)CC[C@@H]3C)[C@@H](C)C[C@H]2C)O[C@@]12CC[C@@](C)([C@H]1CC[C@](O)(CC)[C@H](C)O1)O2`, the GI50 at 72 h in data set [1] was found to be 36.7 µM. Also, the selectivity ratio in data set [2] came out at 12.7; in data set [6] it was 10. For the same molecule, the GI50 in data set [3] was determined as 2.9 µM. Further, in data set [4], the minimal inhibitory concentration (MIC) turned out to be 10 µM (≈ 8.35 µg/mL). Also, the MCC at 24 h in data set [5] is 100 µM.
In the case of `Cc1ccc(C(=O)Nc2ccc(S(=O)(=O)O)c3cc(S(=O)(=O)O)cc(S(=O)(=O)O)c23)cc1NC(=O)c1cccc(NC(=O)Nc2cccc(C(=O)Nc3cc(C(=O)Nc4ccc(S(=O)(=O)O)c5cc(S(=O)(=O)O)cc(S(=O)(=O)O)c45)ccc3C)c2)c1` [SURAMIN], the concentration for 50% growth inhibition (GI50) at 72 h in data set [1] is > 100 µM. Further, the figures for the selectivity ratio in data set [2] and in data set [6] were > 2560 and > 1000, respectively. Moreover, in data set [3], the GI50 turned out to be 0.039 µM. Also, in data set [4], the MIC amounted to 0.1 µM (≈ 0.13 µg/mL). In data set [5], the MCC at 24 h was > 100 µM.
With `CCNC(=S)N[C@H]1C=C[C@]2(O[C@H]([C@@H](CC)C(=O)[C@@H](C)[C@@H](O)[C@H](C)[C@@H]3O[C@@H]([C@@H](CC)C(=O)O)CC[C@@H]3C)[C@@H](C)C[C@H]2C)O[C@@]12CC[C@@](C)([C@H]1CC[C@](O)(CC)[C@H](C)O1)O2`, the GI50 at 72 h in data set [1] was found to be 18.5 µM. In addition, the selectivity ratio amounted to 56.1 in data set [2] and 100 in data set [6]. Also, in data set [3], the GI50 was determined as 0.33 µM. For the same molecule, in data set [4], the minimal inhibitory concentration (MIC) was determined as 1 µM (≈ 0.837 µg/mL). Besides, the MCC at 24 h in data set [5] worked out at 100 µM.
In the case of `CCNC(=O)N[C@H]1C=C[C@]2(O[C@H]([C@@H](CC)C(=O)[C@@H](C)[C@@H](O)[C@H](C)[C@@H]3O[C@@H]([C@@H](CC)C(=O)O)CC[C@@H]3C)[C@@H](C)C[C@H]2C)O[C@@]12CC[C@@](C)([C@H]1CC[C@](O)(CC)[C@H](C)O1)O2`, the concentration for 50% growth inhibition (GI50) at 72 h in data set [1] was 42 µM. The figures for the selectivity ratio in data set [2] and in data set [6] were 13.1 and 10, respectively. The GI50 in data set [3] is 3.2 µM. Moreover, the MIC in data set [4] turned out to be 10 µM (≈ 8.21 µg/mL). In addition, the MCC at 24 h in data set [5] came to 100 µM.
For `CC[C@@H](C(=O)[C@@H](C)[C@@H](O)[C@H](C)[C@@H]1O[C@@H]([C@@H](CC)C(=O)O)CC[C@@H]1C)[C@H]1O[C@]2(C=C[C@H](NC(=O)NCc3ccccc3)[C@]3(CC[C@@](C)([C@H]4CC[C@](O)(CC)[C@H](C)O4)O3)O2)[C@H](C)C[C@@H]1C`, the 50% growth inhibitory concentration (GI50) at 72 h in data set [1] was 16.7 µM. For the same molecule, the selectivity ratio in data set [2] was 11.1; in data set [6] it was 10. Moreover, in data set [3], the concentration for 50% growth inhibition (GI50) amounted to 1.5 µM. The MIC in data set [4] worked out at 10 µM (≈ 8.83 µg/mL). The MCC at 24 h in data set [5] was found to be 100 µM.
`C=CCNC(=S)N[C@H]1C=C[C@]2(O[C@H]([C@@H](CC)C(=O)[C@@H](C)[C@@H](O)[C@H](C)[C@@H]3O[C@@H]([C@@H](CC)C(=O)O)CC[C@@H]3C)[C@@H](C)C[C@H]2C)O[C@@]12CC[C@@](C)([C@H]1CC[C@](O)(CC)[C@H](C)O1)O2`: the concentration for 50% growth inhibition (GI50) at 72 h in data set [1] came out at 15.1 µM. For the same molecule, the values for the selectivity ratio in data set [2] and in data set [6] were 48.7 and 100, respectively. The GI50 in data set [3] came out at 0.31 µM. In addition, the MIC in data set [4] turned out to be 1 µM (≈ 0.849 µg/mL). In addition, in data set [5], the MCC at 24 h turned out to be 100 µM.
Regarding `CC[C@@H](C(=O)[C@@H](C)[C@@H](O)[C@H](C)[C@@H]1O[C@@H]([C@@H](CC)C(=O)O)CC[C@@H]1C)[C@H]1O[C@]2(C=C[C@H](NC(=O)Nc3ccccc3)[C@]3(CC[C@@](C)([C@H]4CC[C@](O)(CC)[C@H](C)O4)O3)O2)[C@H](C)C[C@@H]1C`, the GI50 at 72 h in data set [1] is 44.9 µM. In addition, the selectivity ratio in data set [2] stood at 15.5; in data set [6], 10. For the same molecule, in data set [3], the concentration for 50% growth inhibition (GI50) came out at 2.9 µM. In data set [4], the MIC stood at 10 µM (≈ 8.69 µg/mL). For the same molecule, the MCC at 24 h in data set [5] is 100 µM.
For the molecule `C=CCNC(=O)N[C@H]1C=C[C@]2(O[C@H]([C@@H](CC)C(=O)[C@@H](C)[C@@H](O)[C@H](C)[C@@H]3O[C@@H]([C@@H](CC)C(=O)O)CC[C@@H]3C)[C@@H](C)C[C@H]2C)O[C@@]12CC[C@@](C)([C@H]1CC[C@](O)(CC)[C@H](C)O1)O2`, the GI50 at 72 h in data set [1] was 38.3 µM. For the same molecule, the selectivity ratio in data set [2] amounted to 12; in data set [6], 10. In addition, the GI50 in data set [3] amounted to 3.2 µM. The minimal inhibitory concentration (MIC) in data set [4] was determined as 10 µM (≈ 8.33 µg/mL). Also, the MCC at 24 h in data set [5] came to 100 µM.
`CC[C@@H](C(=O)[C@@H](C)[C@@H](O)[C@H](C)[C@@H]1O[C@@H]([C@@H](CC)C(=O)O)CC[C@@H]1C)[C@H]1O[C@]2(C=C[C@H](NC(=O)NCCCCl)[C@]3(CC[C@@](C)([C@H]4CC[C@](O)(CC)[C@H](C)O4)O3)O2)[C@H](C)C[C@@H]1C`: in data set [1], the 50% growth inhibitory concentration (GI50) at 72 h worked out at 18.1 µM. For the same molecule, the selectivity ratio in data set [2] was found to be 7.9; in data set [6] it was 10. Also, the concentration for 50% growth inhibition (GI50) in data set [3] was 2.3 µM. In data set [4], the MIC turned out to be 10 µM (≈ 8.7 µg/mL). For the same molecule, in data set [5], the MCC at 24 h was determined as 100 µM.
Regarding `CC[n+]1c(-c2ccccc2)c2cc(N)ccc2c2ccc(N)cc21` [HOMIDIUM BROMIDE], the concentration for 50% growth inhibition (GI50) at 72 h in data set [1] came out at 6.4 µM. Also, the selectivity ratio in data set [2] came out at 73.6; in data set [6], 1. Moreover, the GI50 in data set [3] came to 0.087 µM. For the same molecule, the MIC in data set [4] amounted to 10 µM. In data set [5], the MCC at 24 h was 10 µM.
With `CCCCCCCCNC(=O)N[C@H]1C=C[C@]2(O[C@H]([C@@H](CC)C(=O)[C@@H](C)[C@@H](O)[C@H](C)[C@@H]3O[C@@H]([C@@H](CC)C(=O)O)CC[C@@H]3C)[C@@H](C)C[C@H]2C)O[C@@]12CC[C@@](C)([C@H]1CC[C@](O)(CC)[C@H](C)O1)O2`, the GI50 at 72 h in data set [1] was found to be 6.3 µM. Besides, the values for the selectivity ratio in data set [2] and in data set [6] were 23.3 and 10, respectively. Further, in data set [3], the GI50 was determined as 0.27 µM. In data set [4], the MIC worked out at 1 µM (≈ 0.905 µg/mL). In addition, the MCC at 24 h in data set [5] came out at 10 µM.
Consider `CC[C@@H](C(=O)[C@@H](C)[C@@H](O)[C@H](C)[C@@H]1O[C@@H]([C@@H](CC)C(=O)O)CC[C@@H]1C)[C@H]1O[C@]2(C=C[C@H](NC(=O)NCCCl)[C@]3(CC[C@@](C)([C@H]4CC[C@](O)(CC)[C@H](C)O4)O3)O2)[C@H](C)C[C@@H]1C`, for which, in data set [1], the GI50 at 72 h was 38.5 µM. Besides, the selectivity ratio in data set [2] was determined as 12; in data set [6] it was 10. Further, the GI50 in data set [3] came out at 3.2 µM. Moreover, in data set [4], the minimum inhibitory concentration (MIC) amounted to 10 µM (≈ 8.56 µg/mL). In addition, the MCC at 24 h in data set [5] turned out to be 100 µM.
